Assay [1] concerns the target Zinc finger protein 40 (Homo sapiens) (UniProt P15822). The conditions noted are these: 4.0 mM.
Assay [2] has the same target. Description: Inhibition of human DNA binding to HIV-EP1 (enhancer binding protein) at 1.0 mM concentration.
Assay [3] has the same target. As to the kind of experiment: Inhibition of human DNA binding to HIV-EP1 (enhancer binding protein) at 0.7 mM concentration and 2.1 mM of ZnSO4. An outline of the steps: (§1)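 Same HIV-EP1 κB-site binding assay: protein with ligand and poly(dI-dC), 30 min at room temperature, in H2O-CH3OH (96:4), then labelled κB oligonucleotide. ZnSO4 at the stated level was introduced either during or after the ligand inhibition reaction. Read-out is percentage of HIV-EP1 bound to DNA.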

Assay [4] has the same target. As to the kind of experiment: Inhibition of human DNA binding to HIV-EP1 (enhancer binding protein) at 0.1 mM concentration.
Assay [5] has the same target. As to the kind of experiment: Inhibition of human DNA binding to HIV-EP1 (enhancer binding protein) at 0.05 mM concentration.
For assay [6] the target is unchanged. Description: Inhibition of human DNA binding to HIV-EP1 (enhancer binding protein) at 0.7 mM concentration.
Assay [7] shares this target. As to the kind of experiment: Inhibition of human DNA binding to HIV-EP1 (enhancer binding protein) at 0.01 mM concentration.
The target is the same in assay [8]. Description: Inhibition of human DNA binding to HIV-EP1 (enhancer binding protein) at 0.4 mM concentration.
Assay [9] has the same target. As to the kind of experiment: Inhibition of human DNA binding to HIV-EP1 (enhancer binding protein) at 0.7 mM concentration and 0.7 mM of ZnSO4. The procedure, abridged: as §1

Chain of Zinc finger protein 40 (Homo sapiens) (P15822 whole entry, looked up): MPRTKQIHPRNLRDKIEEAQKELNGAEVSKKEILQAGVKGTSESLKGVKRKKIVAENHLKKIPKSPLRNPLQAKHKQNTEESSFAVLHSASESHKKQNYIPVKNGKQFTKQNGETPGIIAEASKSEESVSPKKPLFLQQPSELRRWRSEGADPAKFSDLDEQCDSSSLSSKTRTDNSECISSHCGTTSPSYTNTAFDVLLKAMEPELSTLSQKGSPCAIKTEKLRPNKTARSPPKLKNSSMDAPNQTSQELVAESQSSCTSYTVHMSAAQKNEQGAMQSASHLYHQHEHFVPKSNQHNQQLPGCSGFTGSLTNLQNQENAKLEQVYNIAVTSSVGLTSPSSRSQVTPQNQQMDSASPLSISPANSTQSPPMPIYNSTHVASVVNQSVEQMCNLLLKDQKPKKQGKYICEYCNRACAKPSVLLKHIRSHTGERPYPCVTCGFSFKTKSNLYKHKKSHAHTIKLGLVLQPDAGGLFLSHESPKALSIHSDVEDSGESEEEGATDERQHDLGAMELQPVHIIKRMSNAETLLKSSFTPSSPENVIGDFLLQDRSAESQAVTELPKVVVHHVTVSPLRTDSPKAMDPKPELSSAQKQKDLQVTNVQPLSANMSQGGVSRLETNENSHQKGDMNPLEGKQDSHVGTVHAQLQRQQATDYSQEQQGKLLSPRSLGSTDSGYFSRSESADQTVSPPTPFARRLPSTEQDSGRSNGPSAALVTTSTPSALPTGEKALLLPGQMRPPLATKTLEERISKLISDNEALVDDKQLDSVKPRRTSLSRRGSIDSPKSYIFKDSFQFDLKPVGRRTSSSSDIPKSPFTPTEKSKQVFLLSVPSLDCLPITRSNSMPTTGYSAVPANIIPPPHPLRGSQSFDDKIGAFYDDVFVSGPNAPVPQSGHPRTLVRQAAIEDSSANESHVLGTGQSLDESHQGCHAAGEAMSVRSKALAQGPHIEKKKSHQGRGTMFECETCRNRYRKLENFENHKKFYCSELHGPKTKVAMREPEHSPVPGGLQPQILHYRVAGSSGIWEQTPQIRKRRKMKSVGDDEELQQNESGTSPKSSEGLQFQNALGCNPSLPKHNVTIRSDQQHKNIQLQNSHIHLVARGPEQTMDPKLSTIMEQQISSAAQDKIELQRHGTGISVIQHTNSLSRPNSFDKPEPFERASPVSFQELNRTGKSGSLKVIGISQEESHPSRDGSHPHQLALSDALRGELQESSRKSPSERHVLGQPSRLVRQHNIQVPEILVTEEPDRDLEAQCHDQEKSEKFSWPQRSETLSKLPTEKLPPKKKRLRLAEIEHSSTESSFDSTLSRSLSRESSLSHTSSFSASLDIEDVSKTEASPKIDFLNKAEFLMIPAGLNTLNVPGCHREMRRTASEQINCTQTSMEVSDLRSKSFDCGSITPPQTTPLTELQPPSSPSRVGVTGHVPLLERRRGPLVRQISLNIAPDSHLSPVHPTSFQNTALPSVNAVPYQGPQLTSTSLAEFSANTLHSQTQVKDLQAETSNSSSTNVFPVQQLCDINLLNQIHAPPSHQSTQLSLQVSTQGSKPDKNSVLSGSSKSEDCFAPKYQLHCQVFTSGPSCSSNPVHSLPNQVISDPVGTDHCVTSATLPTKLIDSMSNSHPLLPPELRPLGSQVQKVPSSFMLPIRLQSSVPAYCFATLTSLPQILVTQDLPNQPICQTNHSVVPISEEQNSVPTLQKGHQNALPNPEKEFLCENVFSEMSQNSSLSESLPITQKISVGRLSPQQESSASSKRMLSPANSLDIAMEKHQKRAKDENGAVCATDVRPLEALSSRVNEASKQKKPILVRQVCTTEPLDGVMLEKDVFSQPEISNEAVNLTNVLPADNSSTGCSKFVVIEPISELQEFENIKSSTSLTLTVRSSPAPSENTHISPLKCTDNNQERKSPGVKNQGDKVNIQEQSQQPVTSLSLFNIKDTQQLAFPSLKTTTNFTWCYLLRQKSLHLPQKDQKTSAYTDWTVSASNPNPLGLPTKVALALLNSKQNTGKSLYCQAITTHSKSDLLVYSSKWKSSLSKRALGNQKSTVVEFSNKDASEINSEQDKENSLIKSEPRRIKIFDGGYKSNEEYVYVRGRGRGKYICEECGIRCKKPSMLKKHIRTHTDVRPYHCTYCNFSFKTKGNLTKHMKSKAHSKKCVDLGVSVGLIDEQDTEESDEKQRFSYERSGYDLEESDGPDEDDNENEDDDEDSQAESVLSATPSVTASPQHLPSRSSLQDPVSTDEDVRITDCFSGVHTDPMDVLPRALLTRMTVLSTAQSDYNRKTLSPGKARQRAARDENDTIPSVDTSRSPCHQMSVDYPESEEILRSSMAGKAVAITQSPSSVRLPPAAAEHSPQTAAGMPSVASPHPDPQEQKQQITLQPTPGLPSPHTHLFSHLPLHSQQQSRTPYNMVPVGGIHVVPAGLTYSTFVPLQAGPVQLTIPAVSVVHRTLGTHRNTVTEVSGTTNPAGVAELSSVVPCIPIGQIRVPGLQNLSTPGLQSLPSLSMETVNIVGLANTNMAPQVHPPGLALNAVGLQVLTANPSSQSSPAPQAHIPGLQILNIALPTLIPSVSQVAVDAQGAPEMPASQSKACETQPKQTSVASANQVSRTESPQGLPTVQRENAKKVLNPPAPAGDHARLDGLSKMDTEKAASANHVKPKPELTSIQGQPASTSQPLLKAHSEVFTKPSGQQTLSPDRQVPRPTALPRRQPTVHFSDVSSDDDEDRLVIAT

For the compound `O=C(O)CN(CCN(CC(=O)O)CC(=O)O)CC(=O)O`, the Binding in assay [1] came to 16%; in assay [2], 33%.

For `COC(=O)[C@H](Cc1c[nH]cn1)NCc1cc(N(C)C)cc(CN[C@@H](Cc2c[nH]cn2)C(=O)OC)n1`, the Binding in assay [3] came to 100%; in assay [4], 68%; in assay [5] it was 81%; in [6], 0%; in assay [7] it was 100%; in [8], 4%. Besides, the Binding in [9] came out at 100%; in assay [2] it was 0%.

The values above are taken from ChEMBL document CHEMBL1127430, “Novel zinc chelators which inhibit the binding of HIV-EP1 (HIV enhancer binding protein) to NF-kappa B recognition sequence” (J Med Chem, 1994).
